Reference: ChEMBL document CHEMBL3616436, “Synthesis, cytotoxicity and antimicrobial activity of thiourea derivatives incorporating 3-(trifluoromethyl)phenyl moiety” (Eur J Med Chem, 2015)

Experiments:
[1] = system: Yellow fever virus; assay: Antiviral activity against Yellow fever virus 17D infected in BHK cells assessed as protection against virus-induced cytopathogenicity after 3 to 4 days by MTT assay; format: functional, cell-based
[2] = Cytotoxicity against BHK cells assessed as cell viability after 48 to 96 hrs by MTT assay; format: cell-based, Mesocricetus auratus; conditions: hamster
[3] = Cytotoxicity against bovine MDBK cells assessed as cell viability after 48 to 96 hrs by MTT assay; format: cell-based, Bos taurus; conditions: cattle
[4] = Antiviral activity against Bovine viral diarrhea virus 1-NADL ATCC VR-534 infected in MDBK cells assessed as protection against virus-induced cytopathogenicity after 3 to 4 days by MTT assay; format: functional, cell-based; conditions: Bovine viral diarrhea virus isolates and strains, ATCC VR-534, MDBK
Outline: (§1)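 Cells seeded in 96-well plates (BHK 5x10^4, MDBK 3x10^4 cells/well), grown overnight to confluence, infected at m.o.i. 0.01 (BHK for Reo-1, MDBK for BVDV); serial compound dilutions in maintenance medium with 0.5% inactivated FBS added after 1 h; viability by MTT after 3–4 days at 37°C; EC50 for 50% protection by linear regression.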

[5] = system: Coxsackievirus B5; assay: Antiviral activity against Human coxsackievirus B5 ATCC VR-29 infected in African green monkey Vero 76 cells assessed as reduction of virus-plaque formation after 3 days by crystal violet staining; format: functional, organism-based; conditions: Enterovirus B, ATCC VR-29, Vero, 72 h
Outline: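 Plaque reduction: Vero-76 at 2x10^5 cells/well grown to confluent monolayers, infected 2 h at 50–100 PFU/well; after removing unadsorbed virus, overlay of D-MEM, 1% inactivated FBS, 0.75% methylcellulose with or without serial compound dilutions; 3 days at 37°C, fixed and stained with crystal violet in 50% ethanol, plaques counted; EC50 by linear regression.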

[6] = Cytotoxicity against African green monkey Vero 76 cells assessed as cell viability after 48 to 96 hrs by crystal violet staining; format: cell-based; conditions: chlorocebus sabaeus
[7] = system: Poliovirus 1; assay: Antiviral activity against Poliovirus type 1 ATCC VR-1562 infected in African green monkey Vero 76 cells assessed as reduction of virus-plaque formation after 2 days by crystal violet staining; format: functional, organism-based; conditions: Enterovirus C, ATCC VR-1562, Vero, 48 h
[8] = system: Mammalian orthoreovirus 1; assay: Antiviral activity against Reovirus type-1 ATCC VR-214 infected in BHK cells assessed as protection against virus-induced cytopathogenicity after 3 to 4 days by MTT assay; format: functional, cell-based; conditions: Mammalian orthoreovirus 1, ATCC VR-214, BHK; outline: as §1
[9] = Cytotoxicity against human MT4 cells; format: cell-based

Row | SMILES | CC50 [2] | CC50 [3] | CC50 [6] | other results
1 | C[C@@]1(O)[C@H](O)[C@@H](CO)O[C@H]1n1cnc2c(=O)[nH]c(N)nc21 [2'-B-METHYL-GUANOSINE] | > 100 µM | > 10 µM | – | EC50 [1]: 1.9 µM; EC50 [4]: 1.1 µM
2 | C[C@@]1(O)[C@H](O)[C@@H](CO)O[C@H]1n1ccc(N)nc1=O | > 10 µM | – | > 100 µM | EC50 [5]: 18 µM; EC50 [7]: 7.3 µM; EC50 [8]: 16 µM
3 | Nc1nc2c(ncn2COCCO)c(=O)[nH]1 [ACYCLOVIR] | – | – | 13 µM | –
4 | O=c1cnn([C@@H]2O[C@H](CO)[C@@H](O)[C@H]2O)c(=O)[nH]1 [6-AZAURIDINE] | – | – | 12 µM | –
5 | FC(F)(F)c1cccc(NC(=S)Nc2ccc(Cl)c(Cl)c2)c1 | 9.5 µM | 10 µM | 16 µM | CC50 [9]: 9 µM
6 | COc1c(C)c2c(c(O)c1C/C=C(\C)CCC(=O)O)C(=O)OC2 [MYCOPHENOLIC ACID] | – | – | > 100 µM | –
